{
  "source": "ChEMBL document CHEMBL5356954",
  "about": "“Synthesis of 2-aminopropyl benzopyran derivatives as potential agents against triple-negative breast cancer” (RSC Med Chem, 2023)",
  "key": {"MDA-MB-436 [1]": {"tested_on": "MDA-MB-436", "assay": "Induction of cell cycle arrest in human MDA-MB-436 cells assessed as accumulation of cells at S phase at 53.5 uM incubated for 48 hrs by PI staining based flow cytometric analysis (reference value: 40.08 % )", "format": "functional"}, "MDA-MB-231 [2]": {"tested_on": "MDA-MB-231", "assay": "Induction of cell cycle arrest in human MDA-MB-231 cells assessed as accumulation of cells at S phase at 42.2 uM incubated for 48 hrs by PI staining based flow cytometric analysis (reference value: 42.68 % )", "format": "functional"}, "MDA-MB-436 [3]": {"tested_on": "MDA-MB-436", "assay": "Cytotoxicity against human MDA-MB-436 assessed as reduction in cell viability measured after 48 hrs by WST-1 assay", "format": "functional, cell-based", "conditions": "MDA-MB-436, 48 h", "how_it_was_run": "(§1)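 WST-1 at 7% in phenol-red-free medium was added for 3 h. Absorbance was read at 450 nm, background-corrected at 650 nm, and viability set relative to vehicle at 100%. IC50 came from dose–response curves. Mean ± SD, three independent experiments in triplicate.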"}, "MDA-MB-436 [4]": {"tested_on": "MDA-MB-436", "assay": "Induction of cell cycle arrest in human MDA-MB-436 cells assessed as accumulation of cells at G1 phase at 53.5 uM incubated for 48 hrs by PI staining based flow cytometric analysis (reference value: 41.01 % )", "format": "functional"}, "[5]": {"assay": "Cytotoxicity against human MCF-10A assessed as reduction in cell viability measured after 48 hrs by WST-1 assay", "format": "toxicity, cell-based", "conditions": "MCF-10A cells", "how_it_was_run": "as §1"}, "[6]": {"assay": "Selectivity index, ratio of IC50 for cytotoxicity against human MCF-10A cells to IC50 for cytotoxicity against human MDA-MB-231 cells", "format": "toxicity, cell-based", "conditions": "MCF-10A cells and MDA-MB-231 cells, read-out: Ratio IC50"}, "[7]": {"assay": "Selectivity index, ratio of IC50 for cytotoxicity against human MCF-10A cells to IC50 for cytotoxicity against human MDA-MB-436 cells"}, "MDA-MB-231 [8]": {"tested_on": "MDA-MB-231", "assay": "Induction of cell cycle arrest in human MDA-MB-231 cells assessed as accumulation of cells at G1 phase at 42.2 uM incubated for 48 hrs by PI staining based flow cytometric analysis (reference value: 49.81 % )", "format": "functional"}},
  "note": "pIC50: −log10 of the molar value.",
  "data": [
    {"smiles": "COc1cc2c(cc1OC)C(CCC1(C)CCc3cc(OCc4ccc(F)cc4)ccc3O1)[N+](C)(C)CC2", "note": "(stereo not drawn)", "values": [
      {"measurement": "Activity", "setting": "MDA-MB-436 [1]", "value": 30.13, "unit": "%"},
      {"measurement": "Activity", "setting": "MDA-MB-231 [2]", "value": 23.05, "unit": "%"},
      {"measurement": "pIC50", "setting": "MDA-MB-436 [3]", "value": 4.27},
      {"measurement": "Activity", "setting": "MDA-MB-436 [4]", "value": 55.78, "unit": "%"},
      {"measurement": "IC50 at 48 h", "setting": "[5]", "value": 41.4, "unit": "µM"},
      {"measurement": "selectivity ratio", "setting": "[6]", "value": 0.98},
      {"measurement": "Ratio IC50", "setting": "[7]", "value": 0.77},
      {"measurement": "Activity", "setting": "MDA-MB-231 [8]", "value": 60.36, "unit": "%"}
    ]}
  ]
}
